Source: ChEMBL document CHEMBL5678799 (Biochem J, 2009)
Activity calls are given as the source filed them. No cut-off for these calls is given here.

Tests used:
[1] = molecular target: Mitogen-activated protein kinase; ERK1/ERK2 (Homo sapiens) (UniProt P27361+P28482); assay: Inhibition of ERK1/2 in serum starved/PMA-stimulated HEK293 cells assessed as reduction in RSK activity at 1 uM using crosstide as substrate incubated for 30 mins in presence of [32P]-ATP by liquid-scintillation counting method; format: cell-based
[2] = molecular target: MAP/microtubule affinity-regulating kinase 3 (Homo sapiens) (UniProt P27448); assay: Inhibition of recombinant human N-terminal His6-tagged MARK3 (2 to 729 residues) expressed in baculovirus infected Sf21 cells assessed as remaining activity at 10 uM using CHKtide as substrate incubated for 30 mins in presence of [gamma-33P]ATP by filter binding method relative to control
[3] = system: MEF; assay: Induction of cell cycle arrest in mLST8 knockout MEF cells assessed as accumulation at S phase at 3 uM incubated for 1 to 3 days by propidium iodide staining based flow cytometric analysis (reference value: 59.7 +/- 0.49%); format: toxicity; conditions: mouse, time 1-3 day
[4] = system: MEF; assay: Growth inhibition of MEF cells assessed reduction in cell viability at 3 uM incubated for 1 to 3 days by crystal violet staining based assay; format: toxicity; conditions: mouse, time 1-3 day
Procedure, shortened: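 MEFs seeded at 20000 cells per 1.91 cm2 well, grown overnight in 10% foetal bovine serum, then cultured 1, 2 or 3 days with 3 μM inhibitor, 100 nM rapamycin or DMSO. Medium changed every 24 h with freshly dissolved inhibitors. Cells fixed in 4% paraformaldehyde, stained with 0.1% Crystal Violet, dye extracted in 10% acetic acid, A590 read. Quadruplicate wells, expressed as % of DMSO control.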

[5] = molecular target: Ephrin type-B receptor 3 (Homo sapiens) (UniProt P54753); assay: Inhibition of recombinant human N-terminal His6-tagged EPHB3 (561 to 998 residues) expressed in Escherichia coli assessed as remaining activity at 10 uM using Poly(Glu, Tyr) as substrate incubated for 30 mins in presence of [gamma-33P]ATP by filter binding method relative to control
Procedure, shortened: (§1)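 Panel assays were run for 30 min at 21 °C, within the linear range for time and enzyme. […] Results are percent activity remaining relative to compound-free control, averaged from triplicate ± S.D.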

[6] = system: MEF; assay: Inhibition of mTORC2 in serum starved MEF cells assessed as reduction IGF1-stimulated AKT phosphorylation at Thr308 residue at 100 to 1000 nM incubated for 20 mins by immunoblot analysis; format: cell-based; conditions: Mus musculus, dose 100-1000 nM
Procedure, shortened: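 Serum withdrawn 16 h. Inhibitor or vehicle given 30 min before stimulation with 50 ng/ml IGF-1 for 20 min. Lysed in Tris lysis buffer and immunoblotted for Akt Thr308 phosphorylation with ECL detection. Applies to HEK-293 and to wild-type, Rictor, Sin1 or mLST8 knockout MEFs. Three independent experiments.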

[7] = molecular target: Inhibitor of nuclear factor kappa-B kinase subunit beta (Homo sapiens) (UniProt O14920); assay: Inhibition of recombinant human N-terminal His6-tagged IKKbeta (1 to 736 residues) expressed in baculovirus infected Sf21 cells assessed as remaining activity at 1 uM using LDDRHDSGLDSMKDEEY as substrate incubated for 30 mins in presence of [gamma-33P]ATP by filter binding method relative to control
Procedure, shortened: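 Profiling-centre panel assay performed robotically at 21 °C for 30 min, linear with time and enzyme. […] Values are percent of compound-free control activity, the mean of triplicates ± S.D.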

[8] = molecular target: Tyrosine-protein kinase BTK (Homo sapiens) (UniProt Q06187); assay: Inhibition of recombinant human N-terminal His6-tagged BTK (2 to 659 residues) expressed in baculovirus infected Sf21 cells assessed as remaining activity at 1 uM using KVEKIGEGTYGVVYK as substrate incubated for 30 mins in presence of [gamma-33P]ATP by filter binding method relative to control
Procedure, shortened: (§2)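 Incubation was 30 min at room temperature (21 °C) under conditions linear with time and enzyme amount. Activity is reported as percent of control lacking compound, triplicate mean ± S.D.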

[9] = system: Ribosomal protein S6 kinase beta-1 (Homo sapiens), P23443 [T412E]; assay: Inhibition of recombinant human His6-tagged S6K1 T412E mutant (1 to 421 residues) expressed in baculovirus infected Sf21 cells assessed as remaining activity at 1 uM using KKRNRTLTV as substrate incubated for 30 mins in presence of [gamma-33P]ATP by filter binding method relative to control
Procedure, shortened: (§3)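 Incubations ran robotically for 30 min at room temperature (21 °C) under linear conditions. Results are percent activity remaining versus controls without compound, as the mean of triplicates ± S.D.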

[10] = molecular target: mTORC1 (Homo sapiens) (UniProt P42345+Q8N122+Q9BVC4); conditions: HEK293, dose 30.0 nM, time 30.0 min
[11] = molecular target: Fibroblast growth factor receptor 1 (Homo sapiens) (UniProt P11362); assay: Inhibition of recombinant human N-terminal His6-tagged FGFR1 (400 to 820 residues) expressed in baculovirus infected Sf21 cells assessed as remaining activity at 10 uM using Poly(Glu,Tyr) as substrate incubated for 30 mins in presence of [gamma-33P]ATP by filter binding method relative to control; procedure, shortened: as §1
[12] = molecular target: Serine/threonine-protein kinase Nek2 (Homo sapiens) (UniProt P51955); assay: Inhibition of recombinant human N-terminal His6-tagged NEK2A (1 to 445 residues) expressed in baculovirus infected Sf21 cells assessed as remaining activity at 10 uM using RFRRSRRMI as substrate incubated for 30 mins in presence of [gamma-33P]ATP by filter binding method relative to control
[13] = molecular target: Serine/threonine-protein kinase pim-1 (Homo sapiens) (UniProt P11309); assay: Inhibition of recombinant human N-terminal His6-tagged PIM1 (2 to 313 residues) expressed in baculovirus infected Sf21 cells assessed as remaining activity at 10 uM using RSRHSSYPAGT as substrate incubated for 30 mins in presence of [gamma-33P]ATP by filter binding method relative to control; procedure, shortened: as §3
[14] = molecular target: Serine/threonine-protein kinase pim-3 (Homo sapiens) (UniProt Q86V86); assay: Inhibition of recombinant human N-terminal His6-tagged PIM3 (2 to 326 residues) expressed in baculovirus infected Sf21 cells assessed as remaining activity at 1 uM using RSRHSSYPAGT as substrate incubated for 30 mins in presence of [gamma-33P]ATP by filter binding method relative to control
[15] = molecular target: Phosphatidylinositol 3-kinase catalytic subunit type 3 (Homo sapiens) (UniProt Q8NEB9); assay: Inhibition of VPS34 (unknown origin) assessed as remaining activity at 10 uM using phosphatidylinositol as substrate incubated for 60 mins in presence of ATP relative to control
[16] = molecular target: Mitogen-activated protein kinase 14 (Homo sapiens) (UniProt Q16539); assay: Inhibition of recombinant human N-terminal GST-tagged P38alpha (1 to 360 residues) expressed in Escherichia coli assessed as remaining activity at 10 uM using MBP as substrate incubated for 30 mins in presence of [gamma-33P]ATP by filter binding method relative to control; procedure, shortened: as §2

With `COc1ccc(-c2ccc3c(N4CCOCC4)nc(N4C[C@@H](C)O[C@@H](C)C4)nc3n2)cc1CO` [Ku-0063794] the inhibition [1] was “inactive”, the Activity [2] was 93% and the Activity [3] was 36.5%. The “growth inhibition (GI)” value [4] was “Toxic”, the Activity [5] was 78% and the inhibition [6] was “Active”. The Activity [7] was 104%, the Activity [8] was 85% and the Activity [9] was 104%. It also gave an inhibition [10] of 50%, an Activity [11] of 87% and an Activity [12] of 86%. It also gave an Activity [13] of 98%, an Activity [14] of 114% and an Activity [15] of 93%. The Activity [16] was 96%.
